Assay results taken from ChEMBL document CHEMBL3627676, “Modulation of disulfide dual ENKephalinase inhibitors (DENKIs) activity by a transient N-protection for pain alleviation by oral route” (Eur J Med Chem, 2015).
Calls of active or inactive are those of the source.

How the values were obtained:
Mus musculus [1] = assay: Antinociceptive activity in po dosed OF1 mouse assessed as increase in jump latency by hot plate test; type: functional, organism-based
How it was run: (§1)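 Hot plate test in male OF1 mice (20–25 g). 150 mg/kg given per os in EtOH/PEG400/H2O (1/4/5). Jump latency recorded by stop-watch, cut-off 240 s, followed over time. Mean ± sem, n = 7–8 per group.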

Mus musculus [2] = assay: Analgesic activity in OF1 mouse assessed as decrease in hindpaw licking at 50 mg/kg ,po administered 210 mins prior to formalin challenge by formalin test relative to control; type: functional, organism-based
How it was run: (§2)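 Male OF1 mice, 25e32 g, 50 mg/kg given orally in ethanol/0.5% methylcellulose in water (1.5/98.5) before formalin. After 30 min adaptation, 20 µL of 5% formalin injected s.c. into the hindpaw. Licking/biting of the injected paw timed by stop-watch during the early phase (0–5 min). Analgesia (%) versus vehicle, n = 6–8 per group.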

Mus musculus [3] = assay: Antinociceptive activity in iv dosed OF1 mouse assessed as increase in jump latency by hot plate test; type: functional, organism-based
How it was run: (§3)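 Hot plate in male OF1 mice. 10 mg/kg given iv in EtOH/Cremophor/H2O (1/1/8) or EtOH/Tween 80/H2O (1/1/8). Jump latency recorded with a 240 s cut-off over a time course. n = 6 per group.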

Mus musculus [4] = assay: Analgesic activity in OF1 mouse assessed as decrease in hindpaw licking at 50 mg/kg ,po administered 150 mins prior to formalin challenge by formalin test; type: functional; set-up: scale not given: the % may be the effect or the level left; how it was run: as §2
Mus musculus [5] = assay: Analgesic activity in OF1 mouse assessed as decrease in hindpaw licking at 50 mg/kg ,po administered 90 mins prior to formalin challenge by formalin test; type: functional; set-up: scale not given: the % may be the effect or the level left; how it was run: as §2
Aminopeptidase N = Aminopeptidase N (Homo sapiens, UniProt P15144); assay: Inhibition of recombinant human Aminopeptidase N using L-Ala-beta-NA as substrate preincubated for 30 mins followed by substrate addition measured after 30 mins by fluorometry
Mus musculus [6] = assay: Antinociceptive activity in OF1 mouse assessed as increase in jump latency at 150 mg/kg, po by hot plate test; type: functional, organism-based; how it was run: as §1
Mus musculus [7] = assay: Antinociceptive activity in OF1 mouse assessed as increase in jump latency at 10 mg/kg, iv by hot plate test; type: functional, organism-based; how it was run: as §3
Mus musculus [8] = assay: Analgesic activity in OF1 mouse assessed as decrease in hindpaw licking at 50 mg/kg ,po administered 60 mins prior to formalin challenge by formalin test; type: functional; set-up: scale not given: the % may be the effect or the level left; how it was run: as §2
Mus musculus [9] = assay: Analgesic activity in OF1 mouse assessed as decrease in hindpaw licking at 50 mg/kg ,po administered 20 mins prior to formalin challenge by formalin test; type: functional; set-up: scale not given: the % may be the effect or the level left; how it was run: as §2
Mus musculus [10] = assay: Analgesic activity in OF1 mouse assessed as decrease in hindpaw licking at 50 mg/kg ,po administered 120 mins prior to formalin challenge by formalin test; type: functional; how it was run: as §2
Plasma [11] = assay: Prodrug conversion in Sprague-Dawley rat plasma assessed as formation of 1-{1-[2-(Carboxymethyl-carbamoyl)-3-phenyl-propyldisulfanylmethyl]-3-methylsulfanyl-propylcarbamoyloxy}-ethyl isobutyrate at 800 uM incubated for 1 to 60 mins by LC/MS analysis; type: ADME, cell-free
How it was run: (§4)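 Prodrug at 800 µM final concentration incubated at 37 °C in male Sprague-Dawley rat plasma (heparin lithium; 66 mg protein/mL) for 1, 5, 15, 30 and 60 min. Reaction stopped with absolute EtOH. Parent and metabolites monitored by LC/MS, in triplicate.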

Plasma [12] = assay: Prodrug conversion in Sprague-Dawley rat plasma assessed as formation of (S)-2-((S)-3-(((S)-2-amino-4-(methylthio)butyl)disulfanyl)-2-benzylpropanamido)propanoic acid at 800 uM incubated for 1 to 60 mins by LC/MS analysis; type: ADME, cell-free; how it was run: as §4
Plasma [13] = assay: Prodrug conversion in Sprague-Dawley rat plasma assessed as formation of PL37 at 800 uM incubated for 1 to 60 mins by LC/MS analysis; type: ADME, cell-free; how it was run: as §4
Neprilysin = Neprilysin (Homo sapiens, UniProt P08473); assay: Inhibition of recombinant human Neprilysin using Suc-Ala-Ala-Phe-AMC as substrate preincubated for 30 mins followed by substrate addition measured after 30 mins by fluorometry
Plasma [14] = assay: Drug level in Sprague-Dawley rat plasma treated with 1-(1-{2-[(1-Ethoxycarbonyloxy-ethoxycarbonylmethyl)-carbamoyl]-3-phenyl-propyldisulfanylmethyl}-3-methylsulfanyl-propylcarbamoyloxy)-ethyl isobutyrate at 800 uM incubated for 1 to 60 mins by LC/MS analysis; type: ADME, cell-free; how it was run: as §4
Mus musculus [15] = assay: Antiallodynic activity in po dosed OF1 mouse partial sciatic nerve ligation model assessed as increase in mechanical threshold to pressure after 30 mins by von Frey test; type: functional, organism-based
How it was run: (§5)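 PSNL mice (male OF1, 16–18 g; partial sciatic ligation of 33–50% under isoflurane). Oral gavage at 12.5, 25 or 50 mg/kg in EtOH/0.5% methylcellulose (1.5/98.5). Von Frey up-down withdrawal thresholds measured on ipsilateral and contralateral paws before dosing and at 30, 60 and 120 min. Kruskal-Wallis with Dunn's test.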

Mus musculus [16] = assay: Antiallodynic activity in po dosed OF1 mouse partial sciatic nerve ligation model assessed as increase in mechanical threshold to pressure at 25 mg/kg, po after 60 mins by von Frey test; type: functional; how it was run: as §5
Mus musculus [17] = assay: Antiallodynic activity in po dosed OF1 mouse partial sciatic nerve ligation model assessed as increase in mechanical threshold to pressure after 60 mins by von Frey test; type: functional, organism-based; how it was run: as §5
Mus musculus [18] = assay: Antiallodynic activity in OF1 mouse partial sciatic nerve ligation model assessed as increase in mechanical threshold to pressure at 50 mg/kg, po after 45 to 60 mins by von Frey test; type: functional, organism-based
Mus musculus [19] = assay: Antiallodynic activity in po dosed OF1 mouse partial sciatic nerve ligation model assessed as increase in mechanical threshold to pressure at 25 mg/kg, po after 30 mins by von Frey test; type: functional; how it was run: as §5
Mus musculus [20] = assay: Antiallodynic activity in po dosed OF1 mouse partial sciatic nerve ligation model assessed as increase in mechanical threshold to pressure at 25 mg/kg, po after 120 mins by von Frey test; type: functional; how it was run: as §5
Mus musculus [21] = assay: Antiallodynic activity in po dosed OF1 mouse partial sciatic nerve ligation model assessed as increase in mechanical threshold to pressure after 120 mins by von Frey test; type: functional, organism-based; how it was run: as §5
Mus musculus [22] = assay: Antiallodynic activity in OF1 mouse partial sciatic nerve ligation model assessed as increase in mechanical threshold to pressure at 50 mg/kg, po after 45 mins by von Frey test; type: functional
How it was run: (§6)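 PSNL in male OF1 mice (16–18 g): under isoflurane, a tight ligation placed around 33–50% of the right sciatic nerve. 50 mg/kg given by oral gavage in EtOH/0.5% methylcellulose (1.5/98.5). Paw withdrawal threshold (g) measured with von Frey filaments by up-down method before dosing and at 45, 90 and 150 min. n = 5–7 per group.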

Mus musculus [23] = assay: Antiallodynic activity in OF1 mouse partial sciatic nerve ligation model assessed as increase in mechanical threshold to pressure at 50 mg/kg, po after 90 mins by von Frey test; type: functional; how it was run: as §6
Mus musculus [24] = assay: Antihyperalgesic activity in OF1 mouse partial sciatic nerve ligation model assessed as increase in […] threshold to thermal stimuli at 50 mg/kg, po measured at 90 mins by planar test relative to control; type: functional
How it was run: (§7)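 Male OF1 PSNL mice given 50 mg/kg orally in EtOH/0.5% methylcellulose in water (1.5/98.5). Thermal hyperalgesia assessed by plantar test as paw withdrawal to a thermal stimulus, expressed relative to the contralateral paw, at time points up to 150 min.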

Mus musculus [25] = assay: Antihyperalgesic activity in OF1 mouse partial sciatic nerve ligation model assessed as increase in […] threshold to thermal stimuli at 50 mg/kg, po measured upto 150 mins by planar test; type: functional, organism-based; how it was run: as §7
Mus musculus [26] = assay: Antiallodynic activity in OF1 mouse partial sciatic nerve ligation model assessed as increase in mechanical threshold to pressure at 50 mg/kg, po after 150 mins by von Frey test; type: functional; how it was run: as §6

Chain of Aminopeptidase N (P15144 whole entry): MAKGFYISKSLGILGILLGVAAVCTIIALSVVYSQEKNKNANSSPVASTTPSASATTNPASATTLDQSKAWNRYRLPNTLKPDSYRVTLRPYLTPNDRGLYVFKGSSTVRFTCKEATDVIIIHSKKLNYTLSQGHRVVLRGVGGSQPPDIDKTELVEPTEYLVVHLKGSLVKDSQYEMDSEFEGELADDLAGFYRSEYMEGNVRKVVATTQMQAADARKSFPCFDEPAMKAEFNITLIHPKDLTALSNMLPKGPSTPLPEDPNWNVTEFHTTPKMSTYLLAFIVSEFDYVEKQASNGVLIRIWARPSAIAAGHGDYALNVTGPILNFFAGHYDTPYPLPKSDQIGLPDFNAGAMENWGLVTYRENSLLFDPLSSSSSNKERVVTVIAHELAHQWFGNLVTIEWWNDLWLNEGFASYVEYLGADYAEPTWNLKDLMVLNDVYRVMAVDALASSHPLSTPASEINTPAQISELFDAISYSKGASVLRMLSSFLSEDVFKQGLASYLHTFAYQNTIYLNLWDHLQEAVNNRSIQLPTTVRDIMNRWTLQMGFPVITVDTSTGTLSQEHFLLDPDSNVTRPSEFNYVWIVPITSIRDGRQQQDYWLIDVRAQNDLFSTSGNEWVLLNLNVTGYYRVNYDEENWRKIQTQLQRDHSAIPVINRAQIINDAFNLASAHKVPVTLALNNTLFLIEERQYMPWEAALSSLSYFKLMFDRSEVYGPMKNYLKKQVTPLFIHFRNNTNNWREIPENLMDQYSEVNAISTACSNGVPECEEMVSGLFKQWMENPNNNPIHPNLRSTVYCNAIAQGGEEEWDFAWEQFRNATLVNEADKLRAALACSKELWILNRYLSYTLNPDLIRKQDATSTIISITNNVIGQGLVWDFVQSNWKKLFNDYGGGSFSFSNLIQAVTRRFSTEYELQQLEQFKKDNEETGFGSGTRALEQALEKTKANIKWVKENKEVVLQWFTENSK
Chain of Neprilysin (P08473 whole entry): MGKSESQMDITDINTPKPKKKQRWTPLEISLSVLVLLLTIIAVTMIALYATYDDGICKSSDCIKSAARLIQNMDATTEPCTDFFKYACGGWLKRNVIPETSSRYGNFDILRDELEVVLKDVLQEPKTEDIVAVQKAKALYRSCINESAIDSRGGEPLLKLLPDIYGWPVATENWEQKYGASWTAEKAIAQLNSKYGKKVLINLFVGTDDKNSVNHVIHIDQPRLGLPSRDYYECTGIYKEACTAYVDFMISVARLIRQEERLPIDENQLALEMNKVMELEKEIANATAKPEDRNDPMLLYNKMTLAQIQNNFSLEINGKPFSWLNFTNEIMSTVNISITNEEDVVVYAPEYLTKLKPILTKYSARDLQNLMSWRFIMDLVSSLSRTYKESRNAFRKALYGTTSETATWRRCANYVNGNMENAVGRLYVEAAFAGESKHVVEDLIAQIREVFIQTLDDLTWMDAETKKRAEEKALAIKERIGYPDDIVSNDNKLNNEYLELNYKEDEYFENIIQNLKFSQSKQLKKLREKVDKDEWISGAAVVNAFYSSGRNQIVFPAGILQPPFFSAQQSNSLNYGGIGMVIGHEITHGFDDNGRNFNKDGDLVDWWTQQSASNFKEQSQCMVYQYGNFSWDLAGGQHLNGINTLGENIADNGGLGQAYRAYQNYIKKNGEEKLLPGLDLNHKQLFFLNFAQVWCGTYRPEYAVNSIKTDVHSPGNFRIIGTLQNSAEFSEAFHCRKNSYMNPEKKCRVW

SMILES	Activity (Mus musculus [1])	Activity (Mus musculus [2])	Activity (Mus musculus [3])	Activity (Mus musculus [4]) [%]	Activity (Mus musculus [5]) [%]	also measured
CSCC[C@H](N)CSSC[C@@H](Cc1ccccc1)C(=O)NCC(=O)OCc1ccccc1	Active					
CC(OC(=O)N[C@@H](CC[S+](C)[O-])CSSC[C@@H](Cc1ccccc1)C(=O)NCC(=O)OCc1ccccc1)OC(=O)C(C)C (some centres undefined)	inactive	inactive	inactive	38	39	
C[S+]([O-])CC[C@H](N)CSSC[C@@H](Cc1ccccc1)C(=O)NCC(=O)OCc1ccccc1 (some centres undefined)	Active					
CCOC(=O)OC(C)OC(=O)CNC(=O)[C@@H](CSSC[C@H](CC[S+](C)[O-])NC(=O)OC(C)OC(=O)C(C)C)Cc1ccccc1 (some centres undefined)	inactive	inactive	inactive	38	39	
O=C(O)CNC(=O)C(CS)Cc1ccccc1 (centres undefined) [THIORPHAN]						Ki (Aminopeptidase N): > 10 µM
CSCC[C@@H](CSSC[C@@H](Cc1ccccc1)C(=O)NCC(=O)OCc1ccccc1)NC(=O)OC(C)OC(=O)C(C)C (some centres undefined)	inactive	inactive	inactive	26	34	
C[S+]([O-])CC[C@H](N)CSSCC1(C(=O)N[C@@H](CC(=O)O)C(=O)O)CCCC1 (some centres undefined)	Active					
CCOC(=O)OC(C)OC(=O)CNC(=O)[C@@H](CSSC[C@@H](N)CCSC)Cc1ccccc1.O=C(O)/C=C/C(=O)O (some centres undefined)						Activity (Mus musculus [6]): Active; Activity (Mus musculus [7]): Active; Activity (Mus musculus [8]): 31%; Activity (Mus musculus [9]): 62%; Activity (Mus musculus [10]): inactive
CCOC(=O)OC(C)OC(=O)CNC(=O)[C@@H](CSSC[C@@H](N)CC[S+](C)[O-])Cc1ccccc1 (some centres undefined)	Active					
C[S+]([O-])CC[C@H](N)CSSC[C@@H](Cc1ccccc1)C(=O)NCC(=O)O (some centres undefined)	Active					
CC(OC(=O)N[C@@H](CC[S+](C)[O-])CSSCC1(C(=O)N[C@@H](CC(=O)O)C(=O)O)CCCC1)OC(=O)C(C)C (some centres undefined)	inactive	inactive	inactive	47	46	
O=C(O)C[C@H](NC(=O)C1(CS)CCCC1)C(=O)O						Ki (Aminopeptidase N): > 10 µM
CCOC(=O)OC(C)OC(=O)CNC(=O)[C@@H](CSSC[C@H](CCSC)NC(=O)OC(C)OC(=O)C(C)C)Cc1ccccc1 (some centres undefined)		inactive		30	32	Drug metabolism (Plasma [11]): metabolite_detected; Activity (Mus musculus [6]): inactive; Drug metabolism (Plasma [12]): metabolite_detected; Activity (Mus musculus [7]): inactive; Activity (Mus musculus [8]): 56%; Activity (Mus musculus [9]): 25%; Activity (Mus musculus [10]): 31%; Drug metabolism (Plasma [13]): metabolite_notdetected
C[S+]([O-])CC[C@H](N)CS (some centres undefined)						Ki (Neprilysin): > 10 µM
CSCC[C@H](N)CSSC[C@@H](Cc1ccccc1)C(=O)NCC(=O)O	Active					Drug metabolism (Plasma [14]): metabolite_detected
CC(OC(=O)N[C@@H](CC[S+](C)[O-])CSSC[C@@H](Cc1ccccc1)C(=O)NCC(=O)O)OC(=O)C(C)C (some centres undefined)	inactive	inactive	inactive	38	39	Activity (Mus musculus [15]): Dose-dependent effect; Activity (Mus musculus [16]): 52%; Activity (Mus musculus [17]): Dose-dependent effect; Activity (Mus musculus [18]): Active; Activity (Mus musculus [19]): 40%; Activity (Mus musculus [20]): 63%; Activity (Mus musculus [21]): Dose-dependent effect
CSCC[C@@H](CSSC[C@@H](Cc1ccccc1)C(=O)NCC(=O)O)NC(=O)OC(C)OC(=O)C(C)C (some centres undefined)	inactive	inactive	inactive	31	34	Activity (Mus musculus [22]): 64%; Activity (Mus musculus [23]): 56%; Activity (Mus musculus [24]): 100%; Activity (Mus musculus [25]): Active; Activity (Mus musculus [26]): 18%; Drug metabolism (Plasma [14]): metabolite_detected
